Experimental data as given in ChEMBL document CHEMBL1765048 (J Med Chem, 2011).
Activity calls are given as the source filed them. The rule behind the calls is not given here.

Legend:
[1] = Displacement of [3H]prazosin from adrenergic alpha1 receptor in porcine cerebral cortex after 60 mins; format: tissue-based, Sus scrofa
D(3) dopamine receptor [2] = target: D(3) dopamine receptor (Homo sapiens, UniProt P35462, V87F); assay: Displacement of [3H]spiperone from human dopamine D3 receptor V2.61F mutant expressed in HEK293 cells after 60 mins; format: cell-based
Summary of the method: (§1)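 Membranes from HEK293 cells transiently transfected with wild-type or mutant D3 were harvested at 48 h. KD and Bmax were set by [3H]spiperone saturation. Competition at 20-200 μg/mL protein for 1 h at 37 °C, ended by filtration on PEI-soaked GF/B filters, then scintillation counting. Ki by Cheng-Prusoff as mean ± SEM of 3-12 experiments in triplicate.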

D(1A) dopamine receptor = D(1A) dopamine receptor (Sus scrofa, UniProt P50130); assay: Displacement of [3H]SCH23390 from dopamine D1 receptor in porcine cerebral cortex after 60 mins; format: tissue-based
D(2) dopamine receptor [3] = target: T1, D(2) dopamine receptor (Homo sapiens, UniProt P14416); assay: Displacement of [3H]7-OH-DPAT from human dopamine D2long receptor expressed in CHO cells after 60 mins; format: cell-based
Summary of the method: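 CHO membranes stably expressing D2long (200 μg protein/well) incubated with 1.0 nM [3H]7-OH-DPAT for 60 min at 37 °C. […] Ki from Cheng-Prusoff; 3-8 experiments in triplicate.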

D(3) dopamine receptor [4] = target: D(3) dopamine receptor (Homo sapiens, UniProt P35462, S196A); assay: Displacement of [3H]spiperone from human dopamine D3 receptor S5.46A mutant expressed in HEK293 cells after 60 mins; format: cell-based; summary of the method: as §1
Homo sapiens = species: Homo sapiens; assay: Selectivity ratio of Ki for human dopamine D3 receptor V2.61F mutant to Ki for wild type human dopamine D3 receptor
D(2) dopamine receptor [5] = target: T1, D(2) dopamine receptor; assay: Displacement of [3H]spiperone from human dopamine D2short receptor expressed in CHO cells after 60 mins; format: cell-based
Summary of the method: (§2)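 Incubated 60 min at 37 °C in sodium-free buffer: 50 mM Tris-HCl, 1 mM EDTA, 5 mM MgCl2, 0.1 mM DTT, bacitracin, trypsin inhibitor, pH 7.4. Ki by Cheng-Prusoff; 3-9 experiments in triplicate.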

D(3) dopamine receptor [6] = target: T2, D(3) dopamine receptor (Homo sapiens, UniProt P35462); assay: Displacement of [3H]spiperone from human dopamine D3 receptor H6.55A mutant expressed in HEK293 cells after 60 mins
D(2) dopamine receptor [7] = target: T1, D(2) dopamine receptor; assay: Displacement of [3H]spiperone from human dopamine D2long receptor expressed in CHO cells after 60 mins; format: cell-based; summary of the method: as §2
D(4) dopamine receptor = target: T3, D(4) dopamine receptor (Homo sapiens, UniProt P21917); assay: Displacement of [3H]spiperone from human dopamine D4.4 receptor expressed in CHO cells after 60 mins; format: cell-based; summary of the method: as §2
T3 sequence (P21917 whole entry): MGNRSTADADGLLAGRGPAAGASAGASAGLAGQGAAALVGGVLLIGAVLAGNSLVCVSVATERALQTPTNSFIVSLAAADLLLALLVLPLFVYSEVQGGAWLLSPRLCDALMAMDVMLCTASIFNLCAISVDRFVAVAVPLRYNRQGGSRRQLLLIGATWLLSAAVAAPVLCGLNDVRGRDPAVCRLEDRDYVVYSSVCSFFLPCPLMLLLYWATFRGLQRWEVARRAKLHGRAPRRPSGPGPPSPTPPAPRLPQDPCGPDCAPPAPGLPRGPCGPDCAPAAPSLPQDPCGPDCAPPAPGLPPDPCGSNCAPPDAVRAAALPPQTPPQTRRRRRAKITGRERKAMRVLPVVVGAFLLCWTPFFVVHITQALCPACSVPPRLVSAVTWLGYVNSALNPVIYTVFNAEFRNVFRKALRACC

D(3) dopamine receptor [8] = target: T2, D(3) dopamine receptor; assay: Displacement of [3H]spiperone from wild type human dopamine D3 receptor expressed in HEK293 cells after 60 mins; format: cell-based; summary of the method: as §1
D(3) dopamine receptor [9] = target: D(3) dopamine receptor (Homo sapiens, UniProt P35462, D110E); assay: Displacement of [3H]spiperone from human dopamine D3 receptor D3.32E mutant expressed in HEK293 cells after 60 mins; format: cell-based; summary of the method: as §1
D(3) dopamine receptor [10] = target: T2, D(3) dopamine receptor; assay: Displacement of [3H]spiperone from human dopamine D3 receptor S5.42A mutant expressed in HEK293 cells after 60 mins; format: cell-based; summary of the method: as §1
D(3) dopamine receptor [11] = target: T2, D(3) dopamine receptor; assay: Displacement of [3H]spiperone from human dopamine D3 receptor expressed in CHO cells after 60 mins; format: cell-based; summary of the method: as §2
D(3) dopamine receptor [12] = target: T2, D(3) dopamine receptor; assay: Displacement of [3H]7-OH-DPAT from human dopamine D3 receptor expressed in CHO cells after 60 mins; format: cell-based
D(2) dopamine receptor [13] = target: T1, D(2) dopamine receptor; assay: Antagonist activity at human dopamine D2long receptor expressed in CHO cells assessed as inhibition of forskolin-induced cAMP accumulation by bioluminescence assay; format: functional, cell-based
Summary of the method: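 CHO cells stably expressing D2long, seeded at 5000 cells/well 24 h before assay and washed with PBS. Compounds added with 20 μM forskolin in serum-free medium containing 500 μM IBMX and 100 μM Ro 20-1724, pH 7.4, for 15 min at 25 °C. cAMP read by cAMP-Glo luminescence (PKA kinase reaction, then Kinase-Glo).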

D(2) dopamine receptor [14] = target: T1, D(2) dopamine receptor; assay: Agonist activity at human dopamine D2long receptor expressed in HEK293 cells co-expressing Galphai2 assessed as incorporation of [35S]GTPgammaS into Galphai2 after 30 mins by scintillation counting; format: functional, cell-based
Summary of the method: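 Membranes from HEK293 cells transiently co-transfected with D2long and PTX-insensitive Gαi2 (receptor 4900 ± 440 fmol/mg), harvested 48 h post-transfection. Buffer: 20 mM Hepes, 10 mM MgCl2, 100 mM NaCl, 70 mg/L saponin, pH 7.4. Membranes (30-50 μg/mL protein), compound and 10 μM GDP preincubated 30 min at 30 °C, then 0.10 nM [35S]GTPγS added for 75 min at 30 °C. Reaction stopped by filtration and bound counts read.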

D(2) dopamine receptor [15] = target: T1, D(2) dopamine receptor; assay: Agonist activity at human dopamine D2long receptor expressed in CHO cells assessed as increase of forskolin-induced cAMP accumulation by bioluminescence assay
D(2) dopamine receptor [16] = target: T1, D(2) dopamine receptor; assay: Agonist activity at human dopamine D2long receptor expressed in CHO cells assessed as induction of [3H]thymidine incorporation after 2 hrs
D(3) dopamine receptor [17] = target: T2, D(3) dopamine receptor; assay: Agonist activity at human dopamine D3 receptor expressed in HEK293 cells co-expressing Galphao1 assessed as incorporation of [35S]GTPgammaS into Galphao1 after 30 mins by scintillation counting; format: functional, cell-based
Summary of the method: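 Membranes from HEK293 cells transiently transfected with D3 plus PTX-insensitive Gαo; expression 1100 fmol/mg. Buffer: 20 mM Hepes, 10 mM MgCl2, 100 mM NaCl, 70 mg/L saponin, pH 7.4. Membranes at 30-50 μg/mL, with compound and 10 μM GDP, preincubated 30 min at 37 °C. Then 0.10 nM [35S]GTPγS added for 30 min at 37 °C. Filtration, scintillation counting.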

D(3) dopamine receptor [18] = target: T2, D(3) dopamine receptor; assay: Agonist activity at human dopamine D3 receptor expressed in CHO cells assessed as induction of [3H]thymidine incorporation after 2 hrs; format: functional, cell-based
Summary of the method: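 CHO dhfr- cells stably expressing D3 receptor labeled with 0.02 μCi [3H]thymidine per well (specific activity […]) for 2 h after stimulation with compound. […] Operational model used to estimate τ.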

D(2) dopamine receptor [19] = target: T1, D(2) dopamine receptor; assay: Agonist activity at human dopamine D2long receptor expressed in HEK293 cells co-expressing Galphao1 assessed as incorporation of [35S]GTPgammaS into Galphao1 after 30 mins by scintillation counting; format: functional, cell-based
Summary of the method: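 Membranes from HEK293 cells transiently co-transfected with D2long and PTX-insensitive Gαo (receptor 1500 ± 50 fmol/mg), harvested 48 h post-transfection. Buffer: 20 mM Hepes, 10 mM MgCl2, 100 mM NaCl, 70 mg/L saponin, pH 7.4. Membranes (30-50 μg/mL protein), compound and 10 μM GDP preincubated 30 min at 37 °C, then 0.10 nM [35S]GTPγS added for 30 min at 37 °C. Reaction stopped by filtration and bound counts read.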

Chain of D(1A) dopamine receptor (P50130 whole entry): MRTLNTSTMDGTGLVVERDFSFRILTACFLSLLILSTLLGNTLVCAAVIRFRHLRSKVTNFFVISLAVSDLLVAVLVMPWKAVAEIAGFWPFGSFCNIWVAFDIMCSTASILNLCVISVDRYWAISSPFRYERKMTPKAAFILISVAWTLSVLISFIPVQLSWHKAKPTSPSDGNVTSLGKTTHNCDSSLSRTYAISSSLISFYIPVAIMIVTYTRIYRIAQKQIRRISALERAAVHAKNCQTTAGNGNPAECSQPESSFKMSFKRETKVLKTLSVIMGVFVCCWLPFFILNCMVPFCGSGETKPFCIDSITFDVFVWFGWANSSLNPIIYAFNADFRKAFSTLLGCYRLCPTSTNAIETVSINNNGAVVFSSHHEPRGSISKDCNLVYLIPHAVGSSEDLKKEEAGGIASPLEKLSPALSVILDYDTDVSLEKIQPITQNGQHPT
T1 sequence (P14416 whole entry): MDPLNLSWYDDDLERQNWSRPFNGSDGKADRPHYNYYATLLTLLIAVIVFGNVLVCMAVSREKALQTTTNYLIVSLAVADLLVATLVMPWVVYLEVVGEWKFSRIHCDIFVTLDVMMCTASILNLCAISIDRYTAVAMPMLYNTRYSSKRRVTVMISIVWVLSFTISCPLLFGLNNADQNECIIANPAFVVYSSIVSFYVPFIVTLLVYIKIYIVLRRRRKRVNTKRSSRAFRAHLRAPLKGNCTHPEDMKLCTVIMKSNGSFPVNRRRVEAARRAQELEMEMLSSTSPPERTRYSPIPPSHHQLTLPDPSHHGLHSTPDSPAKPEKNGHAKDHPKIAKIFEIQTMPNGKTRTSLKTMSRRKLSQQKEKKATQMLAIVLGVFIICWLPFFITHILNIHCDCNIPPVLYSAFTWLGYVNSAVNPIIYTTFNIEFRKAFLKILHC
T2 sequence (P35462 whole entry): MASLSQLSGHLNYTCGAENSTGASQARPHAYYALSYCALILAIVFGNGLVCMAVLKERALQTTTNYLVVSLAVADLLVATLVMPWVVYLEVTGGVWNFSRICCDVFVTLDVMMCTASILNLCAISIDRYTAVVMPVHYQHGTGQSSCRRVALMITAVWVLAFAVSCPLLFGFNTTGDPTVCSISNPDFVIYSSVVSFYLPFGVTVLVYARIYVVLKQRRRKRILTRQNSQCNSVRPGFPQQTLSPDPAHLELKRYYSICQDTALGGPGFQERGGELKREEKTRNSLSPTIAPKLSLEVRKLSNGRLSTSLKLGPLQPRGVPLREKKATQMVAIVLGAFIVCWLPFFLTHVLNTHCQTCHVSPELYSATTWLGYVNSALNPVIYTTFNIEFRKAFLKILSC
Chain of D(3) dopamine receptor (Homo sapiens, UniProt P35462, S196A) (P35462 as listed by the source S196A): as the sequence (P35462 whole entry) above, with G9S, S196A counted along it
Chain of D(3) dopamine receptor (Homo sapiens, UniProt P35462, V87F) (P35462 as listed by the source V87F): as the sequence (P35462 whole entry) above, with G9S, V87F counted along it
Chain of D(3) dopamine receptor (Homo sapiens, UniProt P35462, D110E) (P35462 as listed by the source D110E): as the sequence (P35462 whole entry) above, with G9S, D110E counted along it

| Structure (SMILES) | Ki [1] [nM] | Ki (D(3) dopamine receptor [2]) [nM] | Ki (D(1A) dopamine receptor) [nM] | Ki (D(2) dopamine receptor [3]) [nM] | Ki (D(3) dopamine receptor [4]) [nM] | Ratio Ki (Homo sapiens) | Ki (D(2) dopamine receptor [5]) [nM] | Ki (D(3) dopamine receptor [6]) [nM] | Ki (D(2) dopamine receptor [7]) [nM] | Ki (D(4) dopamine receptor) [nM] | Ki (D(3) dopamine receptor [8]) [nM] | Ki (D(3) dopamine receptor [9]) [nM] | Ki (D(3) dopamine receptor [10]) [nM] | Ki (D(3) dopamine receptor [11]) [nM] | Ki (D(3) dopamine receptor [12]) [nM] | other results |
| --- | --- | --- | --- | --- | --- | --- | --- | --- | --- | --- | --- | --- | --- | --- | --- | --- |
| CCCN(CCC)[C@H]1CCn2nccc2C1 | 5100 | 420 | 53000 | 4.6 | 45 | 2.8 | 270 | 420 | 410 | 380 | 150 | 8100 | 840 | 31 | 14 |  |
| CCCN(CCC)[C@@H]1CCn2nccc2C1 | 2900 |  | 68000 | 57000 |  |  | 53000 |  | 55000 | 17000 |  |  |  | 2100 | 4300 |  |
| CCCN(CCCCNC(=O)c1ccccc1)C1Cc2ccccc2C1 |  | 250 |  |  |  | 93 |  |  |  |  | 2.7 |  |  |  |  |  |
| CCCN(CCCCNC(=O)c1ccc(-c2ccccc2)cc1)C1CCn2nccc2C1 (racemic) | 520 |  | 6800 |  |  |  | 77 |  | 150 | 59 |  |  |  | 0.71 |  |  |
| COc1ccccc1N1CCN(CCCCNC(=O)c2ccc(-c3ccccc3)cc2)CC1 | 5.6 | 180 | 570 |  | 0.16 |  |  | 0.58 |  | 27 | 0.9 | 790 | 2.8 | 0.22 |  | inhibition (D(2) dopamine receptor [13]): Active |
| CCCN(CCCCNC(=O)c1ccc(-c2ccccc2)cc1)[C@H]1CCn2nccc2C1 |  | 170 |  | 1 | 0.058 | 2200 |  | 0.98 | 5.3 |  | 0.076 | 850 | 2.3 | 0.19 | 0.027 | EC50 (D(2) dopamine receptor [14]): 370 nM; EC50 (D(2) dopamine receptor [15]): 110 nM; EC50 (D(2) dopamine receptor [16]): 0.51 nM; EC50 (D(3) dopamine receptor [17]): 0.056 nM; EC50 (D(3) dopamine receptor [18]): 0.0028 nM; EC50 (D(2) dopamine receptor [19]): 26 nM |
| CCCCC(=O)NCCCCN(CCC)C1Cc2ccccc2C1 |  | 760 |  |  |  | 17 |  |  |  |  | 44 |  |  |  |  |  |
| CCCN(CCC)C1Cc2ccccc2C1 |  | 350 |  |  |  | 1.5 |  |  |  |  | 230 |  |  |  |  |  |
| CCCN(CCCCNC(C)=O)C1Cc2ccccc2C1 |  | 330 |  |  |  | 0.8 |  |  |  |  | 410 |  |  |  |  |  |
| CCCN(CCCCNC(=O)c1ccc(-c2ccccc2)cc1)[C@@H]1CCn2nccc2C1 |  | 3700 |  | 49 | 15 | 190 |  | 43 | 300 |  | 19 | 1400 | 240 | 15 | 6.3 | EC50 (D(3) dopamine receptor [17]): 51 nM |
| CCCN(CCCCNC(=O)c1ccc(-c2ccccc2)cc1)C1CCn2ncc(Cl)c2C1 (centres undefined) | 260 |  | 3600 |  |  |  | 43 |  | 100 | 190 |  |  |  | 0.59 |  |  |
| CCCN(CCCCNC(=O)c1ccc(-c2ccccc2)cc1)C1Cc2cccn3ncc(c23)C1 (centres undefined) | 86 |  | 1800 |  |  |  | 240 |  | 270 | 230 |  |  |  | 0.55 |  |  |
| CCCN(CCCCNC(=O)c1ccc(-c2ccccc2)cc1)C1CCn2ncc(C=O)c2C1 (centres undefined) | 3800 |  | 23000 |  |  |  | 4700 |  | 8400 | 6300 |  |  |  | 39 |  |  |
